In ChEMBL document CHEMBL1156229, “Pharmacophore development and application toward the identification of novel, small-molecule autotaxin inhibitors” (J Med Chem, 2010) one finds inhibition data, which are given here for 45 compounds.

In this experiment the target is Autotaxin (Homo sapiens, UniProt Q13822). As to the kind of experiment: Inhibition of human recombinant C-terminal FLAG-tagged autotaxin expressed in baculovirus-infected Sf9 cells assessed as FS-3 hydrolysis at 10 uM relative to control. Put shortly:
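Single-dose screen: inhibitor 10 μM final, purified recombinant human ATX 8.3 nM, FS-3 1 μM, fatty acid free BSA 30 μM in Tris pH 8 buffer (1 mM MgCl2, 1 mM CaCl2, 3 mM KCl, 140 mM NaCl), 37 °C. Fluorescence (ex 485/em 538) read every 2 min; percent activity vs vehicle after no-ATX subtraction at 1 h; mean ± SD of three wells.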
As for `Nc1cccc(/N=N/c2c(S(=O)(=O)O)cc3cc(NC(=O)Nc4ccc5c(O)c(/N=N/c6cccc(N)c6)c(S(=O)(=O)O)cc5c4)ccc3c2O)c1`, the inhibition amounted to 32%. On to `O=C1Nc2ccc(S(=O)(=O)O)cc2/C1=N/Nc1ccccc1[N+](=O)[O-]`, for which the inhibition was 8%. In the case of `Nc1ccc2c(O)c(/N=N/c3ccc4c(O)cc(S(=O)(=O)O)cc4c3)c(S(=O)(=O)O)cc2c1`, the inhibition stood at 30%.

Consider `Nc1ccc(C(=O)Nc2ccc(C(=O)Nc3ccc(/C=C/c4ccc(NC(=O)c5ccc(N)cc5)cc4S(=O)(=O)O)c(S(=O)(=O)O)c3)cc2)cc1`, for which the inhibition amounted to 0%.

For `O=C1c2ccc(S(=O)(=O)O)cc2C(=O)c2c(Nc3ccccc3)ccc(Nc3ccc(S(=O)(=O)O)cc3)c21`, the inhibition was found to be 6%.

In the case of `Cc1cc(C(O)(c2ccc(Nc3ccccc3)cc2)c2ccc(Nc3ccc(S(=O)(=O)O)cc3)cc2)ccc1N` (stereo not given), the inhibition was determined as 65%. With `COc1cc(/N=N/c2ccc(/N=N/c3cc(S(=O)(=O)O)ccc3S(=O)(=O)O)c(C)c2)c(C)cc1/N=N/c1ccc(NC(=O)c2ccc(N)cc2)cc1C`, the inhibition came to 39%.

As for `O=S(=O)(O)c1ccc(O)c(/N=N/C=N/Nc2cc(S(=O)(=O)O)ccc2O)c1`, the inhibition is -1%. Turning to `COc1ccc(/C=N/NC(=N)C(=N)N/N=C/c2ccc(OC)c(S(=O)(=O)O)c2)cc1S(=O)(=O)O`, the inhibition was determined as 8%. For `N=C(N/N=C/c1ccccc1S(=O)(=O)O)C(=N)N/N=C/c1ccccc1S(=O)(=O)O` the value was 5%; for `Nc1c(S(=O)(=O)O)cc(Nc2cccc(S(=O)(=O)/C=C/S(=O)(=O)O)c2)c2c1C(=O)c1ccccc1C2=O`, 43%. Then `Nc1cccc(/N=N/c2c(S(=O)(=O)O)cc3cc(Nc4ccc5c(O)c(/N=N/c6cccc(N)c6)c(S(=O)(=O)O)cc5c4)ccc3c2O)c1`, with 33%. For `CC(=O)Nc1cc(S(=O)(=O)O)cc2cc(S(=O)(=O)O)c(/N=N/c3ccc(C(=O)Nc4ccc5cc(S(=O)(=O)O)ccc5c4)cc3)c(O)c12` the value was 29%; for `O=C(Nc1ccc2c(O)cc(S(=O)(=O)O)cc2c1)c1ccc([N+](=O)[O-])cc1`, 12%; for `O=S(=O)(O)c1ccc(/N=N/Nc2ccc(S(=O)(=O)O)cc2)cc1`, 1%. Consider `Cc1ccc(C(=O)Nc2ccc(S(=O)(=O)[O-])c3cc(S(=O)(=O)O)cc(S(=O)(=O)[O-])c23)cc1NC(=O)c1cccc(NC(=O)Nc2cccc(C(=O)Nc3cc(C(=O)Nc4ccc(S(=O)(=O)O)c5cc(S(=O)(=O)O)cc(S(=O)(=O)O)c45)ccc3C)c2)c1.Cc1ccc(C)c2c1c(NCCCCCCNc1cc(C)[n+](C)c3c(C)ccc(C)c13)cc(C)[n+]2C`, for which the inhibition was determined as 6%. For the compound `Cc1[nH]n(-c2cc(S(=O)(=O)O)ccc2O)c(=O)c1/N=N/c1c(NC(=O)c2ccc(N)cc2)ccc2cc(S(=O)(=O)O)ccc12`, the inhibition came out at 49%. On to `Cc1ccc(Nc2cccc3c2C(=O)c2cccc(Nc4ccc(C)cc4S(=O)(=O)O)c2C3=O)c(S(=O)(=O)O)c1`, for which the inhibition is 6%.

Take `COc1ccc(NS(=O)(=O)c2ccc(NC(CNC(C)S(=O)(=O)O)S(=O)(=O)O)cc2)cc1` (stereo not given): the inhibition turned out to be 4%.

For the compound `Nc1ccc(C(=O)Nc2ccc(C(=O)Nc3ccc4cc(S(=O)(=O)O)cc(S(=O)(=O)O)c4c3)cc2)cc1`, the inhibition turned out to be 5%. For the compound `Nc1ccc(C(=O)Nc2cccc(C(=O)Nc3ccc4c(O)c(/N=N/c5ccc(/N=N/c6ccc(S(=O)(=O)O)cc6)cc5)c(S(=O)(=O)O)cc4c3)c2)cc1`, the inhibition stood at 39%.

Regarding `CC(=O)Nc1ccc(/N=N/c2c(S(=O)(=O)O)cc3cc(NC(=O)Nc4ccc5c(O)c(/N=N/c6ccccc6)c(S(=O)(=O)O)cc5c4)ccc3c2O)cc1`, the inhibition was 17%. With `O=C(Nc1ccc(S(=O)(=O)c2ccc(NC(=O)Nc3ccc4cc(S(=O)(=O)O)ccc4c3)cc2)cc1)Nc1ccc2cc(S(=O)(=O)O)ccc2c1`, the inhibition is 43%. On to `Nc1ccc2c(O)c(/N=N/c3ccc(-c4ccc(/N=N/c5c(S(=O)(=O)O)cc6cc(S(=O)(=O)O)c(/N=N/c7cc(O)ccc7O)c(N)c6c5O)cc4)cc3)c(S(=O)(=O)O)cc2c1`, for which the inhibition was 1%. Take `CC(=O)Nc1cc(S(=O)(=O)O)cc2cc(S(=O)(=O)O)c(/N=N/c3ccc(C(=O)Nc4ccc(S(=O)(=O)O)cc4)cc3)c(O)c12`: the inhibition came out at 17%. With `O=C(Nc1ccc2cc(S(=O)(=O)O)cc(S(=O)(=O)O)c2c1)Nc1ccc2cc(S(=O)(=O)O)cc(S(=O)(=O)O)c2c1`, the inhibition worked out at 0%.

As to `Nc1cc(C(=O)Nc2ccc(S(=O)(=O)O)cc2)ccc1C(=O)Nc1ccc(S(=O)(=O)O)cc1`, the inhibition was -2%. Consider `Cc1cc(C)c(/N=N/c2cc(C)c(/N=N/c3c(S(=O)(=O)O)cc4cc(Nc5ccccc5)ccc4c3O)cc2C)c(S(=O)(=O)O)c1`, for which the inhibition was 27%. With `Nc1ccc(C(=O)Nc2ccc(NC(=O)Nc3ccc(NC(=O)c4ccc(N)cc4)c(S(=O)(=O)O)c3)cc2S(=O)(=O)O)cc1`, the inhibition worked out at 12%. Consider `NC(Cc1ccc(O)cc1)C(=O)NCCS(=O)(=O)O` (stereo not given), for which the inhibition turned out to be 1%. For the compound `O=C(Nc1ccc2c(O)cc(S(=O)(=O)O)cc2c1)Nc1ccc2c(O)cc(S(=O)(=O)O)cc2c1`, the inhibition turned out to be 11%. Turning to `CCOc1cc(-c2ccc(/N=N/c3c(S(=O)(=O)O)cc4ccc(N)cc4c3O)cc2)ccc1/N=N/c1c(S(=O)(=O)O)cc2ccc(N)cc2c1O`, the inhibition came out at 39%. In the case of `COc1ccc(/C=N/NC(=O)N/N=C/c2ccc(OC)c(S(=O)(=O)O)c2)cc1S(=O)(=O)O`, the inhibition turned out to be 2%.

For `O=C(Nc1ccc2c(O)c(/N=N/c3ccccc3)c(S(=O)(=O)O)cc2c1)Nc1ccc2c(O)c(/N=N/c3ccccc3)c(S(=O)(=O)O)cc2c1`, the inhibition stood at 23%. Take `O=C1/C(=C2\Nc3ccc(S(=O)(=O)O)cc3C2=O)Nc2ccc(S(=O)(=O)O)cc21`: the inhibition came to 12%.

With `O=C(Nc1cc(O)ccc1Oc1cc(O)c(O)cc1S(=O)(=O)O)Nc1cc(O)ccc1Oc1cc(O)c(O)cc1S(=O)(=O)O`, the inhibition came to 0%. With `O=C(Nc1ccc2c(O)cc(S(=O)(=O)O)cc2c1)Nc1ccc2c(O)c(/N=N/c3ccc4cc(S(=O)(=O)O)ccc4c3)c(S(=O)(=O)O)cc2c1`, the inhibition came out at 36%.

`Nc1cc(N)c(/N=N/c2cccc3c(S(=O)(=O)O)cccc23)cc1/N=N/c1cc([N+](=O)[O-])ccc1O`: the inhibition came out at 19%. Turning to `CCCCc1ccc(Nc2ccc(Nc3ccc(CCCC)cc3S(=O)(=O)O)c3c2C(=O)c2ccccc2C3=O)c(S(=O)(=O)O)c1`, the inhibition worked out at 8%. For the compound `O=C(Nc1ccc(S(=O)(=O)O)cc1)c1ccc(/N=N/c2cc(S(=O)(=O)O)c3ccccc3c2O)cc1`, the inhibition is 1%. Consider `Cc1ccc(Nc2cccc3c2C(=O)c2cccc(Nc4ccc(C)c(S(=O)(=O)O)c4)c2C3=O)cc1S(=O)(=O)O`, for which the inhibition worked out at 4%. On to `Cc1cc(C)c(S(=O)(=O)O)c(C)c1Nc1ccc(Nc2c(C)cc(C)c(S(=O)(=O)O)c2C)c2c1C(=O)c1ccccc1C2=O`, for which the inhibition is 13%. In the case of `COc1ccc(/C=N/NC(=O)C(=O)N/N=C/c2ccc(OC)c(S(=O)(=O)O)c2)cc1S(=O)(=O)O`, the inhibition was 0%.

For the compound `COc1cc(/N=N/c2cccc(S(=O)(=O)O)c2)ccc1NC(=O)Nc1ccc(/N=N/c2ccc(O)c(C(=O)O)c2)cc1`, the inhibition was found to be 21%. Then `O=C(Nc1ccc(C(=O)Nc2ccc3c(O)cc(S(=O)(=O)O)cc3c2)cc1)c1ccccc1`, with 21%.
